These results are taken from article PMC3936293 (Theranostics, 2014).

Where two headings read alike, the source gives them in different places.

For data set [1] the following is noted: literature data, ref [11]; cited from earlier work.
The nature of data set [2]: PET/CT imaging of tumor and organ uptake. It counts as in vivo. Particulars: male, human, total radioactivity.
Data set [3] in a line: Blood radioactivity clearance. It counts as in vivo, human. Particulars: bi-exponential fit of blood radioactivity concentration, 4 patients. The procedure, abridged:
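Four patients with newly diagnosed prostate cancer, fasted at least 4 h, received the 64Cu-labelled GRPr antagonist (130-233 MBq; 10-17 µg) diluted in 0.9% NaCl with 0.1% bovine serum albumin. Venous blood was drawn at 1, 2, 3, 4, 5, 10, 15 and 30 min and at 1, 2 and 4 h p.i. Radioactivity per mL was gamma-counted, reported as mean ± SD, and fitted bi-exponentially.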

The nature of data set [4]: Safety monitoring after injection. In kind it is in vivo, human. To be noted: 4 patients; laboratory tests before and 1-2 weeks after injection. The essentials: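 Patients were monitored from tracer administration until the end of the last PET/CT session (20 h p.i.) by interview, electrocardiography, heart rate and blood pressure. Serum electrolytes, liver and pancreatic enzymes, creatinine and blood counts were measured before and 1-2 weeks after injection (130-233 MBq; 10-17 µg).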

The nature of data set [5]: Radiation dosimetry. It counts as in vivo, human. The essentials: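 PET scans were taken at 20 min, 4 h and 20 h p.i., with attenuation correction by 68Ge transmission or CT. Body-weight-normalised SUVs came from circular ROIs centred in each organ. Urine was collected to 18 h in patients 2 and 3, and total excretion was calculated from 1 mL aliquots. Absorbed doses were computed in OLINDA/EXM 1.0 from the time-activity curves and urinary excretion (dynamic bladder model, 3-h voiding interval). Values are mean ± SD.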

Data set [6] in a line: Metabolite analysis of plasma and urine by RP-HPLC. It counts as in vivo, human. The procedure, abridged: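 Plasma was prepared by centrifuging blood drawn at 5 min, 30 min, 1 h and 4 h p.i., deproteinised with two volumes of ethanol, centrifuged again, and the supernatant analysed. In patient 2, a 2 h urine sample was loaded onto a C18 cartridge and eluted with ethanol. Analysis used reversed-phase HPLC (C18; 0.1% TFA in water/acetonitrile gradient) with photodiode-array and flow-through gamma detection.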

Setting [7] is: OLINDA/EXM 1.0, dynamic bladder model, 3-hour voiding interval, mean ± SD.

`C[N+](C)(CF)CCO` [^18F-fluorocholine]: in data set [1], the Effective dose was 0.031 ± 0,007 mSv/MBq, the Radiation dose kidney was 0.159 ± 0,072 mSv/MBq, the Radiation dose liver is listed as 0.059 ± 0,012 mSv/MBq and the Radiation dose spleen is listed as 0.054 ± 0,021 mSv/MBq. In data set [1], the “Radiation dose urinary bladder wall” value is 0.063 ± 0,060 mSv/MBq.

As to `CC(C)C[C@H](NC(=O)C[C@H](O)[C@H](CC(C)C)NC(=O)[C@H](Cc1c[nH]cn1)NC(=O)CNC(=O)[C@@H](NC(=O)[C@H](C)NC(=O)[C@H](Cc1c[nH]c2ccccc12)NC(=O)[C@H](CCC(N)=O)NC(=O)[C@@H](Cc1ccccc1)NC(=O)COCCOCCOCCOCCNC(=O)CN1CCCN2CCN(CCCN(CC(=O)O)CC2)CC1)C(C)C)C(N)=O` [^64Cu-CB-TE2A-AR06, (^64Cu-4,11-bis(carboxymethyl)-1,4,8,11-tetraazabicyclo(6.6.2)hexadecane)-PEG4-D-Phe-Gln-Trp-Ala-Val-Gly-His-Sta-LeuNH2, metal not drawn], the SUV at 4 h in data set [2] (bladder) turned out to be 14 ± 6.63 SUV. In addition, the SUV at 4 h in data set [2] (intestine) worked out at 0.78 ± 0.68 SUV. In data set [2] (kidney parenchyma), the SUV at 4 h worked out at 1.64 ± 0.37 SUV and the SUV at 20 h is 0.71 ± 0.34 SUV. The SUV at 4 h in data set [2] (liver) was 1.8 ± 1.02 SUV. In data set [2] (pancreas), the SUV at 4 h was determined as 6.73 ± 3.34 SUV and the SUV at 20 h is 0.28 ± 0.22 SUV. Also, the SUV at 4 h in data set [2] (prostate) was found to be 0.95 ± 0.42 SUV. Further, in data set [2] (urinary tract collection system), the SUV at 4 h is 5.86 ± 5.34 SUV. Moreover, in data set [3], the “initial half-life in blood” value was 5 min and the “terminal half-life in blood” value came out at 2.75 h. The “changes in vital signs, laboratory studies or electrocardiograms” value in data set [4] is recorded as “No significant changes”. For the same compound, in data set [5] (setting [7]), the Effective radiation dose was 0.019 ± 0.008 mSv/MBq and the “Radiation dose urinary bladder wall” value stood at 0.176 ± 0.001 mSv/MBq. Besides, in data set [5] (OLINDA/EXM 1.0, mean ± SD), the Radiation dose kidney is on record as 0.033 ± 0.008 mSv/MBq, the Radiation dose liver is listed as 0.039 ± 0.020 mSv/MBq, the Radiation dose pancreas was 0.094 ± 0.027 mSv/MBq and the Radiation dose spleen was found to be 0.031 ± 0.024 mSv/MBq. Further, the metabolites in urine result in data set [6] (patient 2, 2 h urine sample, C18 column, ethanol elution) is listed as “Only the parent compound was detected”. In data set [6] (plasma at 5 min p.i., ethanol protein precipitation), the metabolites in plasma entry is reported as “No metabolites were detected”.
